Experimental data: ChEMBL document CHEMBL4316604, “Discovery of Isaindigotone Derivatives as Novel Bloom's Syndrome Protein (BLM) Helicase Inhibitors That Disrupt the BLM/DNA Interactions and Regulate the Homologous Recombination Repair” (J Med Chem, 2019)
The source made the active and inactive calls. The calls are words filed in the database; no cut-off is given here.

What was measured:
[1] = target: T1, RecQ-like DNA helicase BLM (Homo sapiens, UniProt P54132); experiment: Inhibition of 5'-biotin labeled duplex forked-DNA binding to BLM (unknown origin) assessed as increase in unbound DNA levels after 1 hr by ELISA
Method in brief: (§1)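 Biotinylated forked DNA (50 nM) immobilised on streptavidin plates overnight at 4 °C. BLM or mutant (100 nM final) premixed with serially halved ligand in 3% BSA blocking buffer, ≤1% DMSO, 1 h on ice. Applied to the blocked plate for 1 h at 37 °C. Bound BLM detected with anti-BLM and HRP secondary, TMB, A450; Hill fit.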

HCT-116 [2] = experiment: Antiproliferative activity against human HCT116 cells after 24 hrs in presence of siRNA by MTT assay; assay type: functional, cell-based; settings: in the assay text read “after 48 hrs” for “after 24 hrs”
Method in brief: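 HCT116 cells (5×10^3/well) grown 24 h, then exposed to 0–50 μM test agent; for knockdown, cells pre-treated with 50 nM BLM siRNA for 24 h first.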

HCT-116 [3] = experiment: Induction of apoptosis in human HCT116 cells assessed as up-regulation of p53 phosphorylation up to 2 uM after 48 hrs by Western blot analysis; assay type: functional, cell-based
HCT-116 [4] = experiment: Induction of apoptosis in human HCT116 cells assessed as up-regulation of CHK1 phosphorylation up to 2 uM after 24 hrs by Western blot analysis
[5] = target: RecQ-like DNA helicase BLM (Homo sapiens, UniProt P54132, E1143A); experiment: Binding affinity to His-tagged BLM E1143A mutant (unknown origin) expressed in Escherichia coli BL21 (DE3) by ITC assay
Method in brief: (§2)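 ITC at 25 °C in 2 mM MgCl2, 10 mM KH2PO4, pH 7.5: ligand (0.6 mM, syringe) titrated in 10 μL injections, 300 s apart, into BLM642-1296 wild-type or point mutant, or DNA (0.04 mM, cell). His-tagged BLM from E. coli BL21(DE3), induced with […] at 16 °C for 24 h. Heats integrated, fitted to 1:1 model for KD.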

[6] = target: T1, RecQ-like DNA helicase BLM; experiment: Inhibition of BLM in human HCT116 cells assessed as induction of RAD51 foci accumulation on gamma-H2AX foci at 1 to 2 after 24 hrs by immunofluorescence assay; assay type: cell-based
Method in brief: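 HCT116 cells treated 24 h, fixed in 4% paraformaldehyde, permeabilised with 0.5% Triton X-100, blocked in 5% goat serum. Stained with γ-H2AX and RAD51 antibodies overnight at 4 °C, Alexa 488/647 secondaries and DAPI. Imaged by confocal microscopy for foci co-localisation.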

HCT-116 [7] = experiment: Induction of apoptosis in human HCT116 cells assessed as increase in cleaved caspase 7 expression at 2 uM after 48 hrs by Western blot analysis; assay type: functional, cell-based
Method in brief: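 HCT116 cells treated with ligand (DNA-damage proteins 24 h, apoptosis proteins 48 h), lysed in RIPA at 4 °C. 40 μg protein per lane resolved by SDS-PAGE, blotted to PVDF, probed with damage and apoptosis antibody panels; β-actin loading control; chemiluminescent detection.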

[8] = target: T1, RecQ-like DNA helicase BLM; experiment: Binding affinity to His-tagged BLM (642 to 1296 residues) (unknown origin) expressed in Escherichia coli BL21 (DE3) by ITC assay; method in brief: as §2
[9] = tested on: RecQ-like DNA helicase BLM (Homo sapiens), P54132 [H996A]; experiment: Inhibition of His-tagged BLM H996A mutant (unknown origin) binding to DNA assessed as effect on unbound DNA; method in brief: as §1
[10] = tested on: RecQ-like DNA helicase BLM (Homo sapiens), P54132 [Y995A]; experiment: Inhibition of His-tagged BLM Y995A mutant (unknown origin) binding to DNA assessed as effect on unbound DNA
Method in brief: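 Truncated His-tagged BLM (residues 642-1296) mutant expressed in E. coli BL21(DE3). ELISA with 5′-biotin forked DNA (50 nM) immobilized on streptavidin plates at 4 °C overnight. BLM at 100 nM final was premixed with half-diluted compound (≤1% DMSO) on ice for 1 h, then added at 37 °C for 1 h. Bound BLM was detected with anti-BLM/HRP-TMB at A450; curves were Hill-fitted.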

T1 sequence (P54132 whole entry): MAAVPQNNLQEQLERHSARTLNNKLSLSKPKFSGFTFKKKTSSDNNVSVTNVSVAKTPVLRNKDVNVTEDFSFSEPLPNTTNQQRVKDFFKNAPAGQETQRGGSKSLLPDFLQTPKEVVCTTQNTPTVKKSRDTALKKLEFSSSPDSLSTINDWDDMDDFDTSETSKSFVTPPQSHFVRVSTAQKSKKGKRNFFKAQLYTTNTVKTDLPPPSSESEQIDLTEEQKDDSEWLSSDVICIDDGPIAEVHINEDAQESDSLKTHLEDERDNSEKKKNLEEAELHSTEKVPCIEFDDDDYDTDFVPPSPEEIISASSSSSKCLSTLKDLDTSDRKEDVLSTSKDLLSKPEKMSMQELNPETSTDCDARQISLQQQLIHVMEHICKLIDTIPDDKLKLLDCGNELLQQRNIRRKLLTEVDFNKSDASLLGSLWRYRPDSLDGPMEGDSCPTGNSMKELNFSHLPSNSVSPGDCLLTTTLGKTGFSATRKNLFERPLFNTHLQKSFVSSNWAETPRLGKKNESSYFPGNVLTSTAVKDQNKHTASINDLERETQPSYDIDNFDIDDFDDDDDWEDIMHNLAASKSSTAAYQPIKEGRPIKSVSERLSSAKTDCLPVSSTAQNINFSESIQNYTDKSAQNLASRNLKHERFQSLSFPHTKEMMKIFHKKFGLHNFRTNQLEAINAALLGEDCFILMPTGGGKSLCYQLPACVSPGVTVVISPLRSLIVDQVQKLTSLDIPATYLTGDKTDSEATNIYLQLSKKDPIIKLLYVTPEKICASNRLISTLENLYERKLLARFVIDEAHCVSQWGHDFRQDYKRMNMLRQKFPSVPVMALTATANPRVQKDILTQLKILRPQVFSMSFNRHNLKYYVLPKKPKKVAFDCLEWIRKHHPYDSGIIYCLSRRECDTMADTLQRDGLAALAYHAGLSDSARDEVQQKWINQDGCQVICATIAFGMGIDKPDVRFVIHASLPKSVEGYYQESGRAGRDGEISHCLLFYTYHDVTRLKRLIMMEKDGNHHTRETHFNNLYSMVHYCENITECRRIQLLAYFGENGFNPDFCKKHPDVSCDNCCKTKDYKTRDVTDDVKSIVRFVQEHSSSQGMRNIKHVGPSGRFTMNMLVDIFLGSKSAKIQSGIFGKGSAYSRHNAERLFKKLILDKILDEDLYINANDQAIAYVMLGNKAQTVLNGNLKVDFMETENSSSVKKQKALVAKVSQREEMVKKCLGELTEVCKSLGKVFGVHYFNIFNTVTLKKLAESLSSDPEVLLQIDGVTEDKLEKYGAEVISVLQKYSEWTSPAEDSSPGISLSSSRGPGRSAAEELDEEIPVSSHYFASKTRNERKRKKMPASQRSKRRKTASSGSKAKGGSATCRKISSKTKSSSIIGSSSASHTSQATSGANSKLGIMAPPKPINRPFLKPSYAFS
Chain of RecQ-like DNA helicase BLM (Homo sapiens, UniProt P54132, E1143A) (P54132 whole entry E1143A): as the sequence (P54132 whole entry) above, with E1143A counted along it
Chain of RecQ-like DNA helicase BLM (Homo sapiens), P54132 [Y995A] (P54132 whole entry Y995A, the tested form may be a part): as the sequence (P54132 whole entry) above, with Y995A counted along it
Chain of RecQ-like DNA helicase BLM (Homo sapiens), P54132 [H996A] (P54132 whole entry H996A): as the sequence (P54132 whole entry) above, with H996A counted along it

`CCN(CC)CCCNc1cc2nc3n(c(=O)c2cc1F)CC/C3=C\c1ccc(C(C)C)cc1` was tested, and the IC50 [1] was 3.95 µM, the inhibition [1] was “Dose-dependent effect” and the Activity (HCT-116 [2]) was “inactive”. The Activity (HCT-116 [3]) was “Dose-dependent effect”, the Activity (HCT-116 [4]) was “Dose-dependent effect” and the Kd [5] was 6 µM. For the same molecule, the inhibition [6] was “Active”, the Activity (HCT-116 [7]) was “Active” and the Kd [8] was 1.8 µM. For the same molecule, the inhibition [9] was “inactive” and the inhibition [10] was “inactive”.
